pIC50, pKd: −log10 of the molar value.
Legend:
[1] = target: T1, Myelin-associated glycoprotein (Homo sapiens, UniProt P20916); test: Inhibition of MAG -Fc chimera expressed in CHO cells using NeuAc alpha2-3Galbeta1-4GlcNAc-R coupled biotinylated polyacrylamide after 30 mins by ELISA; format: cell-based
T1 sequence (P20916 whole entry): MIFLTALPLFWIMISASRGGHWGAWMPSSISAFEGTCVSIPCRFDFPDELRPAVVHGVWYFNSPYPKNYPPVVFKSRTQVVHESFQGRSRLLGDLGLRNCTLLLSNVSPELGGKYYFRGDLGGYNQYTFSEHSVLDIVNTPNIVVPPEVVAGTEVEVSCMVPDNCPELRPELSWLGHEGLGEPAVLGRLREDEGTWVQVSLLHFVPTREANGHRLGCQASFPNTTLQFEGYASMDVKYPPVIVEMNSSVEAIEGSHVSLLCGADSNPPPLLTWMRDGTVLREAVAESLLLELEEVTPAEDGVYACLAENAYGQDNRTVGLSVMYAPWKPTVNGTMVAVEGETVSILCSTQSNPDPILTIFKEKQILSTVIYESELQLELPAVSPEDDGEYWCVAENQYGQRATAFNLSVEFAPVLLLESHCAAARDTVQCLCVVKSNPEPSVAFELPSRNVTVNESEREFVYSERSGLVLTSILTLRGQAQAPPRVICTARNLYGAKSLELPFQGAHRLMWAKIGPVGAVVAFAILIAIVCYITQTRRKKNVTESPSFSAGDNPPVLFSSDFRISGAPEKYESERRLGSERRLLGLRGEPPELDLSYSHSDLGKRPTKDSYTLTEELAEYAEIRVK
Method in brief: (§1)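 Each compound was run in triplicate and assayed on three separate days, each time alongside at least one other compound to check for drift. IC50 is the mean and standard deviation of the three separate assays.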

[2] = target: T1, Myelin-associated glycoprotein; test: Binding affinity to wild type MAG at 400 uM by Isothermal titration calorimetry
[3] = target: T1, Myelin-associated glycoprotein; test: Binding affinity to MAG
Method in brief: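 Competitive inhibition of MAG-Fc chimera binding to a polymeric ligand adsorbed in microplate wells, run in triplicate. Each compound was assayed three times on separate days, alongside at least one other compound, and the IC50 reported as mean and standard deviation. Apparent Kd values were calculated from IC50 against a reference ligand whose Kd was measured by isothermal titration calorimetry.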

[4] = target: T1, Myelin-associated glycoprotein; test: Inhibition of MAG
Method in brief: as §1, with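 “Competition format: MAG-Fc chimera binding to a polymeric ligand adsorbed on plate wells, with the inhibitor titrated to give IC50. Each” for “Each”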

Row | Structure (SMILES) | pIC50 [1] | pKd [2] | pIC50 [4] | pKd [3]
1 | CC(=O)N[C@H]1[C@H]([C@H](O)[C@H](O)CNC(=O)c2ccccc2)O[C@@](O[C@H]2[C@@H](O)[C@@H](CO)O[C@@H](O[C@H]3[C@@H](O)[C@@H](CO)O[C@@H](OCC[Si](C)(C)C)[C@@H]3O)[C@@H]2O)(C(=O)O)C[C@@H]1O | – | – | – | 4.49
2 | COC(=O)[C@@H](NC(C)=O)[C@@H](C)O[C@H]1O[C@H](CO[C@]2(C(=O)O)C[C@H](O)[C@@H](NC(C)=O)[C@H]([C@H](O)[C@H](O)CNC(=O)c3ccc(F)cc3)O2)[C@H](O)[C@H](O[C@@H]2O[C@H](CO)[C@H](O)[C@H](O)[C@H]2O)[C@H]1NC(C)=O | 5.96 | 5.75 | – | –
3 | COC(=O)[C@@H](NC(C)=O)[C@@H](C)O[C@H]1O[C@H](CO[C@]2(C(=O)O)C[C@H](O)[C@@H](NC(C)=O)[C@H]([C@H](O)[C@H](O)CNC(=O)c3ccc(Cl)cc3)O2)[C@H](O)[C@H](O[C@@H]2O[C@H](CO)[C@H](O)[C@H](O)[C@H]2O)[C@H]1NC(C)=O | 6.19 | 6.00 | – | –
4 | COC(=O)[C@@H](NC(C)=O)[C@@H](C)O[C@H]1O[C@H](CO[C@]2(C(=O)O)C[C@H](O)[C@@H](NC(C)=O)[C@H]([C@H](O)[C@H](O)CO)O2)[C@H](O)[C@H](O[C@@H]2O[C@H](CO)[C@H](O)[C@H](O[C@]3(C(=O)O)C[C@H](O)[C@@H](NC(C)=O)[C@H]([C@H](O)[C@H](O)CNC(=O)c4ccc(F)cc4)O3)[C@H]2O)[C@H]1NC(C)=O | 6.52 | 6.32 | – | –
5 | CC(=O)N[C@H]1[C@H](OCC[Si](C)(C)C)O[C@H](CO)[C@H](O)[C@@H]1O[C@@H]1O[C@H](CO)[C@H](O)[C@H](O[C@]2(C(=O)O)C[C@H](O)[C@@H](NC(C)=O)[C@H]([C@H](O)[C@H](O)CO)O2)[C@H]1O | – | – | – | 3.74
6 | COC(=O)[C@@H](NC(C)=O)[C@@H](C)O[C@H]1O[C@H](CO[C@]2(C(=O)O)C[C@H](O)[C@@H](NC(C)=O)[C@H]([C@H](O)[C@H](O)CNC(=O)c3ccc(F)cc3)O2)[C@H](O)[C@H](O[C@@H]2O[C@H](CO)[C@H](O)[C@H](O[C@]3(C(=O)O)C[C@H](O)[C@@H](NC(C)=O)[C@H]([C@H](O)[C@H](O)CO)O3)[C@H]2O)[C@H]1NC(C)=O | 8.05 | 7.82 | – | –
7 | O=C(CF)N[C@H]1[C@H]([C@H](O)[C@H](O)CNC(=O)c2ccccc2)O[C@@](OCc2cccc(F)c2F)(C(=O)O)C[C@@H]1O | – | – | – | 6.30

Second part, led by results:

Row | pIC50 [1] | pKd [2] | pIC50 [4] | Structure (SMILES) | pKd [3]
8 | 5.92 | 5.72 | – | COC(=O)[C@@H](NC(C)=O)[C@@H](C)O[C@H]1O[C@H](CO)[C@H](O)[C@H](O[C@@H]2O[C@H](CO)[C@H](O)[C@H](O[C@]3(C(=O)O)C[C@H](O)[C@@H](NC(C)=O)[C@H]([C@H](O)[C@H](O)CO)O3)[C@H]2O)[C@H]1NC(C)=O | –
9 | 6.19 | 6.00 | – | COC(=O)[C@@H](NC(C)=O)[C@@H](C)O[C@H]1O[C@H](CO)[C@H](O)[C@H](O[C@@H]2O[C@H](CO)[C@H](O)[C@H](O[C@]3(C(=O)O)C[C@H](O)[C@@H](NC(C)=O)[C@H]([C@H](O)[C@H](O)CNC(=O)c4ccccc4)O3)[C@H]2O)[C@H]1NC(C)=O | –
10 | – | – | 5.92 | CC(=O)N[C@H]1[C@@H](O[C@H](C)[C@H](N)C(=O)O)O[C@H](CO)[C@H](O)[C@@H]1O[C@@H]1O[C@H](CO)[C@H](O)[C@H](O[C@]2(C(=O)O)C[C@H](O)[C@@H](NC(C)=O)[C@H]([C@H](O)[C@H](O)CO)O2)[C@H]1O | –
11 | – | – | 4.28 | CC(=O)N[C@H]1[C@@H](OCc2ccccc2)O[C@H](CO)[C@H](O)[C@@H]1O[C@@H]1O[C@H](CO)[C@H](O)[C@H](O[C@]2(C(=O)O)C[C@H](O)[C@@H](NC(C)=O)[C@H]([C@H](O)[C@H](O)CO)O2)[C@H]1O | –
12 | – | – | 6.52 | CC(=O)N[C@H]1[C@@H](O[C@H](C)[C@H](N)C(=O)O)O[C@H](CO[C@]2(C(=O)O)C[C@H](O)[C@@H](NC(C)=O)[C@H]([C@H](O)[C@H](O)CO)O2)[C@H](O)[C@@H]1O[C@@H]1O[C@H](CO)[C@H](O)[C@H](O[C@]2(C(=O)O)C[C@H](O)[C@@H](NC(C)=O)[C@H]([C@H](O)[C@H](O)CO)O2)[C@H]1O | –
13 | 6.21 | 6.00 | – | COC(=O)[C@@H](NC(C)=O)[C@@H](C)O[C@H]1O[C@H](CO)[C@H](O)[C@H](O[C@@H]2O[C@H](CO)[C@H](O)[C@H](O[C@]3(C(=O)O)C[C@H](O)[C@@H](NC(C)=O)[C@H]([C@H](O)[C@H](O)CNC(=O)c4ccc(Cl)cc4)O3)[C@H]2O)[C@H]1NC(C)=O | –
14 | 7.10 | 6.89 | – | COC(=O)[C@@H](NC(C)=O)[C@@H](C)O[C@H]1O[C@H](CO)[C@H](O)[C@H](O[C@@H]2O[C@H](CO)[C@H](O)[C@H](O[C@]3(C(=O)O)C[C@H](O)[C@@H](NC(C)=O)[C@H]([C@H](O)[C@H](O)CNC(=O)c4ccc(F)cc4)O3)[C@H]2O)[C@H]1NC(C)=O | –
15 | 5.10 | 4.89 | – | COC(=O)[C@@H](NC(C)=O)[C@@H](C)O[C@H]1O[C@H](CO[C@]2(C(=O)O)C[C@H](O)[C@@H](NC(C)=O)[C@H]([C@H](O)[C@H](O)CO)O2)[C@H](O)[C@H](O[C@@H]2O[C@H](CO)[C@H](O)[C@H](O)[C@H]2O)[C@H]1NC(C)=O | –
16 | – | – | 3.57 | CC(=O)N[C@@H]1[C@@H](O[C@@H]2O[C@H](CO)[C@H](O)[C@H](O[C@]3(C(=O)O)C[C@H](O)[C@@H](NC(C)=O)[C@H]([C@H](O)[C@H](O)CO)O3)[C@H]2O)[C@@H](O)[C@@H](CO)O[C@H]1Sc1ccc(C)cc1 | –
